Laboratory results taken from ChEMBL document CHEMBL3352044, “Synthesis and structure-activity relationship studies of N-benzyl-2-phenylpyrimidin-4-amine derivatives as potent USP1/UAF1 deubiquitinase inhibitors with anticancer activity against nonsmall cell lung cancer” (J Med Chem, 2014).
Values after ≈ are worked out from the molar mass of the structure shown.

Experiments:
Liver microsome [1] = assay: Half life in rat liver microsomes in presence of NADPH; assay type: ADME
In short: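 Rat liver microsomes with NADPH; half-life in minutes.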

[2] = biological target: 5-hydroxytryptamine receptor 2B (Homo sapiens) (UniProt P41595); assay: Inhibition of 5-HT2B (unknown origin) at 10 uM
In short: (§1)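 Single concentration of 10 μM in an 80-target panel of GPCRs, ion channels and transporters; percent inhibition recorded.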

[3] = biological target: 5-hydroxytryptamine receptor 2A (Homo sapiens) (UniProt P28223); assay: Inhibition of 5-HT2A (unknown origin) at 10 uM; in short: as §1
[4] = biological target: T1, 5-hydroxytryptamine receptor 2C (Homo sapiens) (UniProt P28335); assay: Inhibition of 5-HT2C (unknown origin) at 10 uM; in short: as §1
T1 sequence (whole entry): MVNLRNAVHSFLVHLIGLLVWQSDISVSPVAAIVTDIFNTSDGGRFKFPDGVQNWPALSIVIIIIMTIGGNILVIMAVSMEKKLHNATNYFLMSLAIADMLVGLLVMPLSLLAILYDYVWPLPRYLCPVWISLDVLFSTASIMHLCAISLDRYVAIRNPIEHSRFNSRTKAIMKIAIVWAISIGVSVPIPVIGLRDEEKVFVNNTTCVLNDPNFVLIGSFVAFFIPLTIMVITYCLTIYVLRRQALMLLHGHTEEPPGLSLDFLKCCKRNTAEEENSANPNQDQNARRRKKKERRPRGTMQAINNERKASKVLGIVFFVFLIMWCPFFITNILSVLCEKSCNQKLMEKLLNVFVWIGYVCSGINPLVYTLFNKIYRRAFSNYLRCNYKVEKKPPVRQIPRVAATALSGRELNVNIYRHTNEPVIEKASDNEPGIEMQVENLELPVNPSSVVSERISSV

[5] = Lipophilicity, log D of the compound at pH 7.4 by shake-flask method; assay type: physicochemical; conditions: buffer
In short: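 Log D at pH 7.4 by miniaturized (scaled-down) shake-flask method.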

[6] = Kinetic aqueous solubility of the compound in PBS at pH 7.4; assay type: physicochemical; conditions: read-out: Kinetic_solubility
Homo sapiens = species: Homo sapiens; assay: Inhibition of Calcium channel (unknown origin) at 10 uM; in short: as §1
[7] = biological target: Melatonin receptor type 1A (Homo sapiens) (UniProt P48039); assay: Inhibition of MT1 (unknown origin) at 10 uM; in short: as §1
Liver = assay: Half life in mouse liver microsomes; assay type: ADME
In short: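 Incubated with mouse liver microsomes in the presence of NADPH, run by a contract lab; read-out is the half-life (T1/2) in minutes.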

[8] = biological target: T2, Adenosine receptor A3 (Homo sapiens) (UniProt P0DMS8); assay: Inhibition of adenosine A3 receptor (unknown origin) at 10 uM; in short: as §1
T2 sequence (whole entry): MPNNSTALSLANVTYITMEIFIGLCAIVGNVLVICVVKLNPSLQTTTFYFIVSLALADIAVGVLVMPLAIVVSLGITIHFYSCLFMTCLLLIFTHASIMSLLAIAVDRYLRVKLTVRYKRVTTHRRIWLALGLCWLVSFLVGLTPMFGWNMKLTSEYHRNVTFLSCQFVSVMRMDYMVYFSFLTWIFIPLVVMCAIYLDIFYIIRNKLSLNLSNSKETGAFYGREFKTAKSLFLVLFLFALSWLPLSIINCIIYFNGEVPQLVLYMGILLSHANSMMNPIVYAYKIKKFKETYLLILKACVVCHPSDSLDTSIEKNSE

[9] = Stability of the compound in mouse plasma after 2 hrs; assay type: ADME, cell-free; conditions: read-out: Stability
In short: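 Mouse plasma incubation for 2 h; percent compound remaining.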

[10] = biological target: T3, Peroxisome proliferator-activated receptor gamma (Homo sapiens) (UniProt P37231); assay: Inhibition of PPARgamma (unknown origin) at 10 uM; in short: as §1
T3 sequence (whole entry): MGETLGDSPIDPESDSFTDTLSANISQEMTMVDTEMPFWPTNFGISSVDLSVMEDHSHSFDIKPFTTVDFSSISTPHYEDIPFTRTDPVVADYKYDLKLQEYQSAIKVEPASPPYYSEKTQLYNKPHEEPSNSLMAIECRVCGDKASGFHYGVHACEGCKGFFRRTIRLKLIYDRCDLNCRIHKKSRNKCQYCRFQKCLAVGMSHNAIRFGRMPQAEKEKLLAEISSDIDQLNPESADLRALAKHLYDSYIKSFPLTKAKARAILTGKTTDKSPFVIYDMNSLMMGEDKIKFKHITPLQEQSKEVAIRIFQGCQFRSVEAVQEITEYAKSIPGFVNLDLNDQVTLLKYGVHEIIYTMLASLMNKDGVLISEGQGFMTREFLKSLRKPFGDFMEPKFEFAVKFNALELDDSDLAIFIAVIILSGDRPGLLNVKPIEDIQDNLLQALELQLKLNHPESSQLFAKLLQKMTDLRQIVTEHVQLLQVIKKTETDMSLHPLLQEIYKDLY

Liver microsome [11] = assay: Half life in human liver microsomes; assay type: ADME
In short: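 Human liver microsomes in the presence of NADPH; half-life (min).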

[12] = Chemical stability of the compound in PBS buffer at pH 7.4 after 48 hrs; assay type: physicochemical; conditions: read-out: Stability
In short: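 PBS buffer pH 7.4 for 48 h; percent compound remaining.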

[13] = Cytotoxicity against human H1299 cells assessed as reduction in colony formation at 5 uM after 7 days; assay type: functional; conditions: NCI-H1299, 168 h, read-out: INH
In short: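 H1299 cells seeded at 200 cells/well, attached overnight, then exposed to 5 μM compound or equal volume DMSO. After 7 days, fixed with 20% methanol and stained with 0.1% crystal violet; percent survival scored versus DMSO control.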

[14] = Permeability of the compound from apical to basolateral direction in human Caco2 cells; assay type: ADME, cell-based; conditions: caco-2

Melatonin receptor type 1A (Homo sapiens), sequence (P48039 whole entry): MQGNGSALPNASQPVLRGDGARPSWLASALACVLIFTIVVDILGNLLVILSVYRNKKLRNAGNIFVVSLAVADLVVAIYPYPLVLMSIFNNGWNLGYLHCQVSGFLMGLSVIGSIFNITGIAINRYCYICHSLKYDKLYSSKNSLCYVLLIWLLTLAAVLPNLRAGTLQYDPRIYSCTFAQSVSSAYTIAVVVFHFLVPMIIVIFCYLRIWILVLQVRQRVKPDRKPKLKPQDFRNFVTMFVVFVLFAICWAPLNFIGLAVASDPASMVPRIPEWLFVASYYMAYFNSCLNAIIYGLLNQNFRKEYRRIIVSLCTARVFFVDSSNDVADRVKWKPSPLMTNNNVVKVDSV
5-hydroxytryptamine receptor 2A (Homo sapiens), sequence (P28223 whole entry): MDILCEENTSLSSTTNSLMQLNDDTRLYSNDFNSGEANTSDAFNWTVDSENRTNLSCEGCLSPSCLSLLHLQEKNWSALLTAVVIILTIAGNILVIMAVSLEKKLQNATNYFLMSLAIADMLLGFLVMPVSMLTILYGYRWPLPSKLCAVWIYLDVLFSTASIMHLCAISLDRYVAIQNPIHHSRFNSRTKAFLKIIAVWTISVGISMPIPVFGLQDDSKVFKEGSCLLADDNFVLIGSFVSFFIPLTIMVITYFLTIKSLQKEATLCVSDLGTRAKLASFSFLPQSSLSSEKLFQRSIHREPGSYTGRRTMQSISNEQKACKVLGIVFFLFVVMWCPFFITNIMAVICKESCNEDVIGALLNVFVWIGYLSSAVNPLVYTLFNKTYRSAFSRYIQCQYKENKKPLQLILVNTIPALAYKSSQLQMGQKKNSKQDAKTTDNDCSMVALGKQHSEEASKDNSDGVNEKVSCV
5-hydroxytryptamine receptor 2B (Homo sapiens), sequence (P41595 whole entry): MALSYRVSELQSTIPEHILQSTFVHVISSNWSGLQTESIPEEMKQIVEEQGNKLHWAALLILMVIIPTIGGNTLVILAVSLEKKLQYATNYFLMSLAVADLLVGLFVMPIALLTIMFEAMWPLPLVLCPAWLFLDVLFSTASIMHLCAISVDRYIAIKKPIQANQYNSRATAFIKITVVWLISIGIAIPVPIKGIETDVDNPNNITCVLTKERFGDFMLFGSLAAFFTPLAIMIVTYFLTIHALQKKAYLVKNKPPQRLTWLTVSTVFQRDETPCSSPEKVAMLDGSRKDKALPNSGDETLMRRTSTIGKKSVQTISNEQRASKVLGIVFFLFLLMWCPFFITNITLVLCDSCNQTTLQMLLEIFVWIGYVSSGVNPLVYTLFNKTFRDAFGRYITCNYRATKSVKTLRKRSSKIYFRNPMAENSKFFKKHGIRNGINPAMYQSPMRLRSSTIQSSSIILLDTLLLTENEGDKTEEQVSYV

## Cc1cnc(-c2ccccc2C(C)C)nc1NCc1ccc(-n2ccnn2)cc1
Liver microsome [1]
  t1/2: 15 min
[2]
  inhibition: > 50%
[3]
  inhibition: > 50%
[4]
  inhibition: > 50%
[5]
  logD: 1.97
[6]
  solubility kinetic: 86 µM (≈ 33.1 µg/mL)
Homo sapiens
  inhibition: > 50%
[7]
  inhibition: > 50%
Liver
  t1/2: 15 min
[8]
  inhibition: > 50%
[9]
  remaining at 2 h: 99%
[10]
  inhibition: > 50%
Liver microsome [11]
  t1/2: 26 min
[12]
  remaining at 48 h: 99%
[13]
  inhibition at 5 µM: > 70%
[14]
  Papp: 22.98 ×10⁻⁶ cm/s
